Sampled rows, rich in hits. Any-hit rate of the full collection: about 6.8%.
HSF1 inh: HSF1 inhibitors in luciferase reporter cells, primary screen, cell-based, NIH3T3, luminescence | NIH3T3-HGL HSE-luciferase, MG132-induced, luminescence 8 h; hits give low values | activity change, negative = inhibition, % at 7.5 µM (by protocol) | 0.77% of 300,000 active;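 active = more than half of replicate wells show activity change below -50%, luminescence cut by over half; inconclusive = some wells, but at most half, below -50%; inactive = no replicate well below -50%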;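 note: luciferase reports HSF-1 transcriptional activity via heat shock element; 0% = median of DMSO wells and -100% = zero luminescence signal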
AI-2 QS modul: Vibrio harveyi AI-2 quorum sensing modulators, primary screen, JMH597 strain, luminescence/OD600 ratio; Vibrio harveyi JMH597 AI-2 luminescence/OD600 ratio, 9 h; hits give low values; strain lacks LuxN and CqsS sensors; 0 = neutral-control median; AID 2094, 2009; 0.4% of 300,000 active; activity change, % at 7.5 µM; in the data active = activity change below about -75%, passing the limit was not always enough; inconclusive = no clear call, values can overlap the other calls;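 note: luminescence divided by OD600 gain over 9 h not by final OD600 alone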
PHOSPHO1 block: PubChem AID 1565; recombinant PHOSPHO1, absorbance phosphatase assay; inhibition, % at 13.3 µM; 1.1% of 290,000 active; in the data active = inhibition above about 60%
Target sequence (Q8TCT1 whole entry, looked up): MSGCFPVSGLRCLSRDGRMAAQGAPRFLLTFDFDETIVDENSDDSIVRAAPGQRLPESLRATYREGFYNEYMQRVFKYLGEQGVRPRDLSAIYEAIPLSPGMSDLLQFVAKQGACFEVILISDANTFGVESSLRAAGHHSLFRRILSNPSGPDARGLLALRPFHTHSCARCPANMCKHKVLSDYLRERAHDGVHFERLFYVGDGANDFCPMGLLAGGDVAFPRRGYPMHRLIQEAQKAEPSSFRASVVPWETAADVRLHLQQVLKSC
HSF-1 act: HSF-1 activators, primary screen, NIH3T3-HGL cells, MG132 stress, luminescence, single point; 1.7% of 300,000 active; NIH3T3-HGL HSF-1 luciferase reporter, 8 h; 100% = twice DMSO control signal; activation, % at 9 µM; AID 504408, 2011;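 active = mean replicate activation of at least 50% with a set share of replicates each reaching 50%; inconclusive = only one of those two conditions met; inactive = mean below 50% and too few replicates reaching it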;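 note: 0% = median of the neutral control wells and 100% = twice that signal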
ALR H2O2 inh: inhibitors of human ALR sulfhydryl oxidase, primary screen, biochemical, H2O2 detection, HRP-luminol luminescence, single point | FAD-linked sulfhydryl oxidase ALR (Homo sapiens), P55789 | purified ALR, DTT oxidation | inhibition, % (concentration not given with the values) | 3.8% of 290,000 active | AID 485317, 2010;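 active = mean replicate inhibition above about 79%, with every replicate also reaching it, limit read from the data; inconclusive = only one of the two criteria met; inactive = mean below limit and not every replicate reaching it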
Target sequence (P55789 whole entry, looked up): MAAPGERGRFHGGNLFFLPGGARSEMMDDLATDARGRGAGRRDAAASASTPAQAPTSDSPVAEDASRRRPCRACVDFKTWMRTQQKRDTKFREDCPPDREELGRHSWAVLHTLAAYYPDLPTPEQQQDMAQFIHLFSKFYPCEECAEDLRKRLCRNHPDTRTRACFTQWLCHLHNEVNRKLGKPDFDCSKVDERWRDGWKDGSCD
core dimer inh: inhibitors of HCV core protein dimerization, primary screen, biochemical, TR-FRET, high-throughput; TR-FRET GST/Flag-core106 dimerization, 1536-well; inhibition, % at 5 µM; 0.33% of 300,000 active; AID 1899, 2009;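 active = inhibition above the mean of all tested compounds plus 3 SD, set per screening campaign, cut at about 45% in these data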
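Assay system: tagged HCV core106 pair (GST and Flag); medium: KF-containing HEPES buffer, pH 7.45, DTT, CHAPS, BSA; also added: Eu donor and XL665 acceptor anti-tag antibodies; dosing: 5 µM single dose; timing: compound-protein-antibody incubation 4 h at 22.5 °C; signal: TR-FRET 671 and 617 nm emission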
* hit, by the source's call.

`O=S(=O)(NCc1ccc(C(F)(F)F)cc1)c1ccc(-n2cnnn2)cc1` gave HSF1 inh -90*, AI-2 QS modul 21, PHOSPHO1 block 3, HSF-1 act -93, ALR H2O2 inh -8 and core dimer inh 0.
Screening N#CC(C#N)=Cc1ccc(OCC(=O)N2CCOCC2)cc1 returned HSF1 inh -1, AI-2 QS modul -1, PHOSPHO1 block -5, HSF-1 act -7 and core dimer inh -1.
COc1ccc(CNc2ncc(-c3ccccc3)n2C)c(OC)c1OC was read as HSF1 inh -1, AI-2 QS modul 12, PHOSPHO1 block 46, HSF-1 act -11, ALR H2O2 inh 65 and core dimer inh -7.
`O=C(CSc1nc2ccccc2c(=O)[nH]1)Nc1ccc(N2CCOCC2)cc1` gave HSF1 inh -11, AI-2 QS modul 17, PHOSPHO1 block 38, HSF-1 act -17, ALR H2O2 inh -6 and core dimer inh 9.
Screening Nc1nc2nn(-c3ccccc3)nc2c(=O)[nH]1 returned HSF1 inh 21, AI-2 QS modul 16, PHOSPHO1 block 33, HSF-1 act 55*, ALR H2O2 inh 0 and core dimer inh 13.
`COC(C(=O)Nc1ccnn1C1CCN(Cc2cnn(C(C)C)c2)CC1)c1ccccc1` (stereo not drawn) gave HSF1 inh 4, AI-2 QS modul 15, PHOSPHO1 block 32, HSF-1 act 8, ALR H2O2 inh 4 and core dimer inh 5.
`COc1ccc(CCNc2oc(-c3ccccc3OC)nc2C#N)cc1OC` gave HSF1 inh 41, AI-2 QS modul 35, PHOSPHO1 block -19, HSF-1 act 48, ALR H2O2 inh 11 and core dimer inh 3.
`CC(C)C(CCNC(=O)CC(Cc1ccccc1)c1ccco1)c1ccco1` (stereo not drawn) gave HSF1 inh 8, AI-2 QS modul 21, PHOSPHO1 block 16, HSF-1 act 12 and core dimer inh 9.
For O=C(O)c1ccccc1CSC1=NCCS1 the results were HSF1 inh 13, AI-2 QS modul 19, PHOSPHO1 block 44, HSF-1 act 32, ALR H2O2 inh 98* and core dimer inh -2.
`Nc1cccc(/C=C/c2ccncc2)c1` gave HSF1 inh 8, AI-2 QS modul 9, PHOSPHO1 block 15, HSF-1 act 54*, ALR H2O2 inh 99* and core dimer inh 13.
Screening COc1cc(CNc2ccc(N3CCN(C(C)=O)CC3)cc2)ccc1OCc1ccc(F)cc1 returned AI-2 QS modul 10, PHOSPHO1 block 4, ALR H2O2 inh 99* and core dimer inh -6.
Screening Cc1ccc(NC2=C(CC(=O)O)C(c3ccccc3)N(c3ccc(C)cc3)C2=O)cc1 (stereo not drawn) returned HSF1 inh 12, AI-2 QS modul 15, PHOSPHO1 block -6, HSF-1 act 26, ALR H2O2 inh 16 and core dimer inh 14.
`CCC(c1nnnn1Cc1ccco1)N(Cc1ccccc1OC)Cc1cc2cc(C)ccc2[nH]c1=O` (stereo not drawn) gave HSF1 inh 88, AI-2 QS modul 32, PHOSPHO1 block 18, HSF-1 act 89*, ALR H2O2 inh 3 and core dimer inh 33.
O=C(NCCCn1ccnc1)C1CCN(S(=O)(=O)c2ccc(F)cc2)CC1 was read as HSF1 inh -1, AI-2 QS modul 23, PHOSPHO1 block 28, HSF-1 act -8, ALR H2O2 inh 2 and core dimer inh 2.
For O=C(COC(=O)c1ccc(NS(=O)(=O)c2ccc(F)c(F)c2)cc1)NCC1CCCO1 (stereo not drawn) the results were HSF1 inh -7, AI-2 QS modul 18, PHOSPHO1 block -16, HSF-1 act -8, ALR H2O2 inh -10 and core dimer inh -1.
For COc1ccccc1CNC(=O)CS(=O)Cc1nc(-c2ccc(OC)c(OC)c2)oc1C (stereo not drawn) the results were HSF1 inh 0, AI-2 QS modul 7, PHOSPHO1 block 45, HSF-1 act -14, ALR H2O2 inh 99* and core dimer inh 5.
For Cc1ccc(-c2nc(CS(=O)CC(=O)NC3CC3)c(C)o2)cc1 (stereo not drawn) the results were HSF1 inh -6, AI-2 QS modul 19, PHOSPHO1 block 37, HSF-1 act -2, ALR H2O2 inh 99* and core dimer inh 7.
O=c1cc(CSc2ccc(Cl)cc2)nc(-c2ccccc2)[nH]1 was read as HSF1 inh 19, AI-2 QS modul 17, PHOSPHO1 block 44, HSF-1 act 21, ALR H2O2 inh -1 and core dimer inh 7.
COc1ccc(CSC2=NCCN2)cc1Cl was read as HSF1 inh 3, AI-2 QS modul 29, PHOSPHO1 block -9, HSF-1 act 8, ALR H2O2 inh 100* and core dimer inh 1.
`COc1cc(C2Nc3ccccc3NC3=C2C(=O)CC(C)(C)C3)cc(OC)c1OC` (stereo not drawn) gave HSF1 inh -6, AI-2 QS modul -1, PHOSPHO1 block 52, HSF-1 act -6, ALR H2O2 inh 75 and core dimer inh -9.
CCn1cc(CN2CCc3c([nH]c4ccccc34)C2c2cccc(O)c2)c(C)n1 (stereo not drawn) was read as HSF1 inh -3, AI-2 QS modul 21, PHOSPHO1 block 64*, HSF-1 act -12, ALR H2O2 inh -10 and core dimer inh -6.
Cc1[nH]nc2c1C(c1cn[nH]c1-c1ccc(F)cc1)C(C#N)=C(N)O2 (stereo not drawn) was read as HSF1 inh 3, AI-2 QS modul 26, PHOSPHO1 block 3, HSF-1 act 1, ALR H2O2 inh 92* and core dimer inh 5.
Screening Cn1c(=O)[nH]c(=O)c2c1nc(Br)n2CCCSc1nc2ccccc2o1 returned HSF1 inh 18, AI-2 QS modul 10, PHOSPHO1 block 20, HSF-1 act 43, ALR H2O2 inh 98* and core dimer inh 6.
COC1=C(c2ccccc2)C(=O)c2ccccc2C1=O was read as HSF1 inh 1, AI-2 QS modul -5, PHOSPHO1 block -11, HSF-1 act 15, ALR H2O2 inh -60 and core dimer inh -13.
`CCC1C(=O)N=C(SCC(=O)Nc2ccc(C(=O)OC)cc2)NC1=O` (stereo not drawn) gave HSF1 inh -2, AI-2 QS modul 27, PHOSPHO1 block 26, HSF-1 act 8, ALR H2O2 inh 99* and core dimer inh -4.
